Activity calls are given as the source filed them. The rule behind the calls is not given here.
Legend:
A2780 ADR [1] = experiment: Reversal of P-gp 170-mediated multidrug resistance in human A2780/DX3 cells assessed as reduction in doxorubicin IC50 at IC0 pretreated for 6 hrs before doxorubicin administration measured after 3 days by MTT assay; assay type: cell-based; design: scale not given: the % may be the effect or the level left
Outline: (§1)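 A2780/DX3 cells went into medium holding the modulator at its MTT-derived 0% or 5% growth-inhibition concentration. Doxorubicin (30–0.048 μM serial dilutions, modulator kept constant) was added 6 h later. MTT (2 mg/mL) was added after 3 days for 4 h at 37 °C, formazan dissolved in DMSO, A540 read. IC50 came from dose–response curves, repeated 4–6 times. % reduction is versus doxorubicin alone in the same experiment. Kruskal–Wallis/Mann–Whitney tests.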

[2] = Antiproliferative activity against human A2780/DX3 cells at 1.23 uM after 3 days by MTT assay; assay type: functional; details: A2780/DX3, 72 h
A2780 [3] = experiment: Antiproliferative activity against human A2780 cells at 1.3 uM after 3 days by MTT assay; assay type: functional; details: A2780, 72 h
A2780 ADR [4] = experiment: Reversal of P-gp 170-mediated multidrug resistance in human A2780/DX3 cells assessed as increase in intracellular doxorubicin accumulation at 5 times IC5 pretreated for 2 hrs before doxorubicin administration measured after 2 hrs by flow cytometry; assay type: cell-based
Outline: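 A2780/DX3 cells (kept in 0.1 μM doxorubicin, drug withdrawn 2–3 days before use) seeded in flasks, grown 24 h to 75–85% confluence. Modulator given at five times the 5%-growth-inhibition concentration for 2 h, then 10 μM doxorubicin for 2 h more. Cells trypsinized, fixed in 3.7% paraformaldehyde/2% sucrose in PBS. Flow cytometry, 488 nm excitation, 575 nm bandpass. Read-out is MFI, with % increase taken from the MFI ratio to doxorubicin alone.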

A2780 [5] = experiment: Antiproliferative activity against human A2780 cells after 3 days by MTT assay; assay type: functional, cell-based; details: for IC50: Homo sapiens, A2780, 72 h
Outline: (§2)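 Cells plated 6–8 h in 96-well plates. Compound alone, in duplicate at ≥5 concentrations (3-fold serial dilutions, top 100 μM), with final DMSO […] after predilution in FCS. After 3 days, MTT 4 h at 37 °C, formazan dissolved in DMSO, A540. IC50 taken from single dose–response curves; 3–4 experiments. A2780/DX3 kept doxorubicin-free 2–3 days beforehand.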

[6] = Antiproliferative activity against human A2780/DX3 cells after 3 days by MTT assay; assay type: functional, cell-based; details: for IC50: Homo sapiens, A2780/DX3, 72 h; outline: as §2
A2780 ADR [7] = experiment: Reversal of P-gp 170-mediated multidrug resistance in human A2780/DX3 cells assessed as reduction in doxorubicin IC50 at IC5 pretreated for 6 hrs before doxorubicin administration measured after 3 days by MTT assay; assay type: cell-based; design: scale not given: the % may be the effect or the level left; outline: as §1
[8] = Antiproliferative activity against human A2780/DX3 cells at 0.81 uM after 3 days by MTT assay; assay type: functional; details: A2780/DX3, 72 h
A2780 [9] = experiment: Antiproliferative activity against human A2780 cells at 0.14 uM after 3 days by MTT assay; assay type: functional; details: A2780, 72 h
A2780 ADR [10] = experiment: Reversal of P-gp 170-mediated multidrug resistance in human A2780/DX3 cells assessed as increase in intracellular doxorubicin accumulation at 5 times IC5 pretreated for 2 hrs before doxorubicin administration measured after 2 hrs by epifluorescent microscopic analysis; assay type: cell-based
Outline: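 A2780/DX3 cells on chamber slides at 75–85% confluence, pretreated 2 h with compound at five times the concentration giving 5% growth inhibition. Doxorubicin 10 μM then added for 2 h. Cells washed in cold PBS, fixed in 3.7% paraformaldehyde/2% sucrose, mounted and imaged by epifluorescence at 20X. Untreated and compound-only controls included.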

A2780 [11] = experiment: Ratio of IC50 for human A2780/DX3 cells to IC50 for human A2780 cells assessed as mean resistance index; assay type: functional
Outline: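 Doxorubicin alone tested by 3-day MTT assay in both lines (absorbance at 540 nm). IC50 from dose–response curves. Index is the mean IC50 in resistant cells divided by the mean IC50 in sensitive cells.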

[12] = Antiproliferative activity against human A2780/DX3 cells at 4.0 uM after 3 days by MTT assay; assay type: functional; details: A2780/DX3, 72 h
[13] = Down regulation of P-gp 170 expression in human A2780/DX3 cells after 72 hrs by flow cytometry; assay type: functional, cell-based
Outline: (§3)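 Cells exposed 72 h to compound at concentrations giving 5% or 0% growth inhibition. Then washed in PBS/2% FCS; 2.5 × 10^5 cells stained at 4 °C with anti-Pgp MM4.17 monoclonal, then FITC goat anti-mouse IgG, and analysed by flow cytometry.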

A2780 [14] = experiment: Antiproliferative activity against human A2780 cells at 2.9 uM after 3 days by MTT assay; assay type: functional; details: A2780, 72 h
A2780 [15] = experiment: Down regulation of P-gp 170 expression in human A2780 cells after 72 hrs by flow cytometry; assay type: functional, cell-based; outline: as §3
A2780 [16] = experiment: Antiproliferative activity against human A2780 cells at 0.15 uM after 3 days by MTT assay; assay type: functional; details: A2780, 72 h
[17] = Antiproliferative activity against human A2780/DX3 cells at 0.3 uM after 3 days by MTT assay; assay type: functional; details: A2780/DX3, 72 h
[18] = Antiproliferative activity against human A2780/DX3 cells at 2.40 uM after 3 days by MTT assay; assay type: functional; details: A2780/DX3, 72 h
A2780 [19] = experiment: Antiproliferative activity against human A2780 cells at 2.20 uM after 3 days by MTT assay; assay type: functional; details: A2780, 72 h

| Compound | IC50 (A2780 [5]) [µM] | Activity (A2780 ADR [1]) [%] | Activity (A2780 ADR [4]) [%] | IC5 (A2780 [5]) [µM] | IC5 [6] [µM] | IC50 [6] [µM] | Activity (A2780 ADR [7]) [%] | Activity [13] | Activity (A2780 [15]) | further results |
| --- | --- | --- | --- | --- | --- | --- | --- | --- | --- | --- |
| CC/C=C/COC1(c2ccc(Br)cc2)SC=C(C)n2c1noc2=O (stereo not drawn) | 59 | -8 | < 48 | 1.9 | 2.45 | 111 | -23 | – | – | inhibition at 1.23 µM [2]: 0%; inhibition at 1.3 µM (A2780 [3]): 0% |
| O=c1onc2n1C=CSC2(O)c1ccc(Cl)cc1 (stereo not drawn) | > 100 | 3 | < 48 | 0.48 | 3.02 | > 100 | 10 | – | – | inhibition at 0.81 µM [8]: 0%; inhibition at 0.14 µM (A2780 [9]): 0% |
| CCCCCOC1(c2ccc(Cl)cc2)SC=C(C)n2c1noc2=O (stereo not drawn) | > 100 | -39 | 248 | 7.8 | 19 | > 100 | -38 | inactive | inactive | inhibition at 4 µM [12]: 0%; inhibition at 2.9 µM (A2780 [14]): 0% |

Stronger by IC50 (A2780 [5]), values ahead:

| IC50 (A2780 [5]) [µM] | Compound | Activity (A2780 ADR [1]) [%] | Activity (A2780 ADR [4]) [%] | IC5 (A2780 [5]) [µM] | IC5 [6] [µM] | IC50 [6] [µM] | Activity (A2780 ADR [7]) [%] | Activity [13] | Activity (A2780 [15]) | further results |
| --- | --- | --- | --- | --- | --- | --- | --- | --- | --- | --- |
| 0.02 | COc1cccc2c1C(=O)c1c(O)c3c(c(O)c1C2=O)C[C@@](O)(C(=O)CO)C[C@@H]3O[C@H]1C[C@H](N)[C@H](O)[C@H](C)O1 [DOXORUBICIN] | – | – | – | – | 2.21 | – | – | – | Activity_index (A2780 ADR [10]): Active; Ratio IC50 (A2780 [11]): 93 |
| 55 | CC/C=C/COC1(c2ccc(Cl)cc2)SC=C(C)n2c1noc2=O (stereo not drawn) | 2 | < 48 | 1.26 | 2.5 | 88 | -1 | – | – | inhibition at 0.15 µM (A2780 [16]): 0%; inhibition at 0.3 µM [17]: 0% |
| 55 | CC/C=C\COC1(c2ccc(Cl)cc2)SC=C(C)n2c1noc2=O (stereo not drawn) | -9 | 429 | 3.5 | 20.7 | 103 | -47 | inactive | inactive | inhibition at 2.4 µM [18]: 0%; inhibition at 2.2 µM (A2780 [19]): 0% |
